Reference: article PMC5499704 (Journal of medicinal chemistry, 2016)

Experiments:
ERα [1] = target: T1, ERα (Homo sapiens, UniProt P03372); test: Western blot of ERα downregulation in T47D cells; type: cell-based; details: dose range 0.03–1 μM
T1 sequence (P03372 1-595): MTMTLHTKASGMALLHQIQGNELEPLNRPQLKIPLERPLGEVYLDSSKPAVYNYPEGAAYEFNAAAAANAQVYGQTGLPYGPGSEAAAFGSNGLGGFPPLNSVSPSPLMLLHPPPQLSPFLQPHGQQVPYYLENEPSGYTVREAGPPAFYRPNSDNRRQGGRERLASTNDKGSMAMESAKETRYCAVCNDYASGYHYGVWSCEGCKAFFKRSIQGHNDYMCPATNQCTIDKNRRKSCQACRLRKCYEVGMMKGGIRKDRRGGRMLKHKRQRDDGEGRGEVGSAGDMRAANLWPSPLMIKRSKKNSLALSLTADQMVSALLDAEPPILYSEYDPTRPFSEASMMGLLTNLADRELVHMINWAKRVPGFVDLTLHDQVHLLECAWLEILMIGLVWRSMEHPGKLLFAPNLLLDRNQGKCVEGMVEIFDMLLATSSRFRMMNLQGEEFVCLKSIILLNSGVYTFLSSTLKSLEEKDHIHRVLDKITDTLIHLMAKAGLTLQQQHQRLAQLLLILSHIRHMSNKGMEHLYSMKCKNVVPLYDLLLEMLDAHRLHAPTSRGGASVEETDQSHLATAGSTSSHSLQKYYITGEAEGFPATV

[2] = Stability in culture media in vitro; type: in vitro ADME; details: dissolved in ethanol then diluted in culture media for an extended period of time
T47D-kb-Luc cells = test: T47D-kb-Luc ERE luciferase reporter gene assay; type: cell-based, human; details: at 1 nM, in the presence of 0.01 nM estradiol (E2)
How it was run: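 Stably transfected T47D-kb-Luc reporter cells were stimulated with estradiol at 10−11 M plus test compound at 0.1, 1 or 10 nM. ERE-driven activity was read as relative luciferase units and normalized to the estradiol-only control. Run in quadruplicate in at least three separate experiments, reported as mean ± SD (%).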

ERα [3] = target: T1, ERα; test: Western blot of ERα downregulation in T47D/PKCα cells; type: cell-based; details: dose range 0.03–1 μM
MCF-7/TamR = test: Proliferation of breast cancer cells, MCF-7/TamR; type: cell-based; details: Homo sapiens, MCF7, 120 h, read-out: IC50, proliferation
How it was run: (§1)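 Cells grown in phenol red-free DMEM with 5% FBS at 37 °C, 5% CO2. MCF-7/TamR cells were derived by prolonged 4-hydroxytamoxifen exposure. Cells seeded at 50000/well, then treated 5 days with test compound at six doses from 10−10 to 10−5 M, with DMSO vehicle. Viable cells counted by Coulter counter. Survival expressed as a percentage of vehicle, and IC50 taken from dose–response curves.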

MCF-7 = test: Proliferation of breast cancer cells, MCF-7; type: cell-based; details: Homo sapiens, MCF7, 120 h, read-out: IC50, proliferation
How it was run: as §1

[4] = patients, cited from earlier work

| SMILES | ER downregulation level (ERα [1]) | metabolic stability in vitro [2] | inhibition of E2-induced luciferase (ERE activity) (T47D-kb-Luc cells) | ER downregulation level (ERα [3]) | IC50 (MCF-7/TamR) | IC50 (MCF-7) | peak blood concentration ([4]; 500 mg im, FINDER1 and FINDER2 clinical trials ref 3, 5) | time to reach steady-state serum concentration ([4]; im monthly dose of 250 mg ref 4) |
| --- | --- | --- | --- | --- | --- | --- | --- | --- |
| C[C@]12CC[C@@H]3c4ccc(B(O)O)cc4C[C@@H](CCCCCCCCC[S+]([O-])CCCC(F)(F)C(F)(F)F)[C@H]3[C@@H]1CC[C@@H]2O (stereo partly drawn) [Compound 5, ((7R,8R,9S,13S,14S,17S)-17-Hydroxy-13-methyl-7-(9-((4,4,5,5,5-pentafluoropentyl)sulfinyl)nonyl)-7,8,9,11,12,13,14,15,16,17-deca-hydro-6H-cyclopenta[a]phenanthren-3-yl)boronic Acid] | greater than 50% | metabolic stability was later confirmed in vitro | completely blocking the estrogen response element (ERE) activity | greater than 50% | – | – | – | – |
| CC/C(=C(\c1ccc(O)cc1)c1ccc(OCCN(C)C)cc1)c1ccccc1 [Compound 4-OHT, 4-hydroxytamoxifen] | – | – | – | – | 22 µM | 0.0033 µM | – | – |
| C[C@]12CC[C@@H]3c4ccc(O)cc4C[C@@H](CCCCCCCCC[S+]([O-])CCCC(F)(F)C(F)(F)F)[C@H]3[C@@H]1CC[C@@H]2O (stereo partly shown) [fulvestrant] | greater than 50% | – | – | greater than 50% | – | – | < 25 ng/mL | over 3 months |
